Source: PubChem (The Scripps Research Institute Molecular Screening Center)
Sampled rows, rich in hits. Any-hit rate of the full collection: about 0.55%.
TRPN1 ag: zebrafish TRPN1 (NompC) channel agonism. HEK293 zebrafish TRPN1-YFP, Fluo-8 calcium fluorescence; 100% = response to 87 µM carbachol. activation, % at 3 µM. hit rate 0.18% among 220,000. AID 1424;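 active = activation above its plate's cutoff, the mean activation of test wells on that plate plus 3 SD, cut at about 19% in these data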
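Material: zebrafish TRPN1-YFP in HEK293 cells. Doses: one dose of 3 µM, 0.3% DMSO. Incubation: dye 1 h 37 °C plus 30 min RT. Measured by: intracellular calcium fluorescence with Fluo-8.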
TRPML3 ag: human mucolipin-3 channel agonism; hit rate 0.29% among 220,000; Q8TDD5; AID 1448; activation, % at 3 µM; HEK293 TRPML3-YFP, Fluo-8 calcium fluorescence; 100% = the carbachol control signal;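 active = activation above its plate's cutoff, the mean activation of the plate's test wells plus 3 SD, cut at about 12% in these data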
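Material: HEK293 cells stably carrying human TRPML3-YFP; compound dosing: single dose, 3 µM final nominal compound, 0.3% DMSO final; incubation: 1-h 37 °C dye load, 5-s basal, 120-s post-compound reads; technique: Fluo-8 intracellular calcium fluorescence, excitation 470-495 nm, emission 515-575 nm; read-out basis: percent activation from peak-to-basal fluorescence ratio, scaled between DMSO and carbachol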
V1R ag counter: activates human V1a receptor in oxytocin agonist counter-screen | P37288 | CHO-V1R cells, Fluo-8 calcium fluorescence, agonist mode; 0% DMSO, 100% 3 nM vasopressin | activation, % at 3 µM | hit rate 0.25% among 320,000;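 active = activation above the mean activation of all tested compounds plus 3 SD, per screening run, cut at about 20% in these data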;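 note: signal is peak over basal fluorescence ratio across a 100 second FLIPR read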
Target sequence (P37288 whole entry, looked up): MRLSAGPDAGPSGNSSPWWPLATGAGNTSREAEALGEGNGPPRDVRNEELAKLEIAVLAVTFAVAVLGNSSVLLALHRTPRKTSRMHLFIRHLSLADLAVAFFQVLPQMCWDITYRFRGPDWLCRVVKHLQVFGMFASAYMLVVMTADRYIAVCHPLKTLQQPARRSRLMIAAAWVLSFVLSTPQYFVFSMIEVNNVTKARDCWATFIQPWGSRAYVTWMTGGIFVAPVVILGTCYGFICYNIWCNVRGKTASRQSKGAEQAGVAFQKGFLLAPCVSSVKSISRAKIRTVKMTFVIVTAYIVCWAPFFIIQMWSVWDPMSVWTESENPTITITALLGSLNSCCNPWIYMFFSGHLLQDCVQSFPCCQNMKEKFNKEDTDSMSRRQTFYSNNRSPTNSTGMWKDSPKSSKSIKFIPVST
OXTR ag: activates the human oxytocin receptor | CHO-OTR cells, Fluo-8 calcium fluorescence; normalized: DMSO 0%, oxytocin 100% | activation, % at 3 µM | hit rate 0.32% among 320,000 | AID 2435;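 active = activation above the mean of all tested compounds plus 3 SD, cutoff set per screening run, cut at about 20% in these data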;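 note: peak over basal fluorescence ratio from a 100 s FLIPR kinetic read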
OXTR potentiator: potentiators of human oxytocin receptor | hit rate 0.061% among 320,000 | activation, % at 3 µM | AID 2445 | P30559 | CHO-OTR cells, Fluo-8 calcium fluorescence, potentiator mode; 0% = oxytocin EC15, 100% = EC100;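 active = activation above that plate's cutoff, the mean activation of tested compounds plus 3 SD, cut at about 6.6% in these data, passing the limit was not always enough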
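Assay system: CHO cell line stably expressing human OTR. Reagent: EC15 oxytocin agonist. Dosing: single dose, 3.0 µM nominal final compound concentration. Timing: compound 6 min at room temperature before oxytocin, 100 s read. Signal: kinetic Fluo-8 calcium fluorescence. Controls: oxytocin EC15 low and EC100 high.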
TRPN1 ag 2: counter-screen for TRPML3 agonists: agonists of zebrafish TRPN1 channel | shares compounds with TRPML3 ag | HEK293 zebrafish TRPN1-YFP, Fluo-8 calcium fluorescence; scaled: carbachol wells 100%, DMSO wells 0% | activation, % at 3 µM | hit rate 10% among 310 | AID 1525;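 active = mean activation over replicates above a set limit taken from the earlier TRPN1 channel primary screen, cut at about 19% in these data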
TRPML3 confirm: human TRPML3 agonism, confirmation. shares compounds with TRPML3 ag. HEK293 TRPML3-YFP, Fluo-8 calcium fluorescence; 100% set by carbachol, 0% by DMSO. activation, % at 3 µM. hit rate 80% among 310. AID 1526;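 active = activation above a set limit derived from the earlier primary screen, cut at about 12% in these data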
Of the large screens only hits and unclear results are named; the others gave an inactive call (follow-up assays come after a bar, where shown).

CCN(C[C@H]1N[C@@](Cc2ccccc2)(C(=O)OC)[C@H]2C(=O)N(C)C(=O)[C@@H]12)C(=O)NC(C)C	none (no result: TRPN1 ag, TRPML3 ag)
Cc1csc(C(C)N(C)C(=O)c2ccc(OC3CCN(Cc4ccccn4)CC3)cc2)n1 (stereo not given)	none (no result: TRPN1 ag, TRPML3 ag)
COc1ccc(/C=C/C(=O)N2CCN(c3ccccn3)CC2)c2ccccc12	none
C#CCOCCOCCOCCNc1nc(N2CCN(C(=O)CCCCCCCCCCNC(=O)[C@H](CCCCN)n3cc(CCO)nn3)CC2)nc(N2CCN(C(=O)CCCCCCCCCCNC(=O)[C@@H]([C@H](C)O)n3cc(C)nn3)CC2)n1	none (no result: TRPN1 ag, TRPML3 ag)
CN1CCC(N(C)S(=O)(=O)c2ccc(NC(=O)COc3ccc(Cl)cc3)cc2)CC1	V1R ag counter 24.1, OXTR ag 24.6 (no result: TRPN1 ag, TRPML3 ag)
Cc1ccc(C(=O)NNC(=O)CCCCC(=O)NNC(=O)c2ccc(C)cc2)cc1	none (no result: TRPN1 ag, TRPML3 ag)
COC(=O)c1ccc(Cl)cc1N(Cc1c(F)cccc1Cl)S(C)(=O)=O	TRPML3 ag 70 | TRPN1 ag 2 inactive | TRPML3 confirm 84
COc1ccc(S(=O)(=O)NN(C)C)cc1N(C)S(=O)(=O)c1ccc(Cl)cc1	none
CNC(=S)NNC(=O)c1cccs1	none
COC(=O)C1=NN(C(=O)c2cccc(Br)c2)C(O)(c2ccc(Cl)cc2)C1 (stereo not given)	TRPN1 ag 20.7
N#CC(C#N)=C1C=C2C=C(N3CCCCCC3)CCC2CC1 (stereo not given)	TRPN1 ag 890.7, TRPML3 ag 365.7 (no result: V1R ag counter, OXTR ag, OXTR potentiator)
CN(CCOc1ccccc1)c1ccc(S(=O)(=O)N2CCCCC2)cn1	TRPML3 ag 26 | TRPN1 ag 2 inactive | TRPML3 confirm 52
O=S(=O)(Nc1ccccc1N1CCCCC1)c1cccs1	TRPML3 ag 14 | TRPN1 ag 2 inactive | TRPML3 confirm 33
C=CCN(CC=C)S(=O)(=O)c1ccc2nc(NC(=O)C(C)C)sc2c1	V1R ag counter 22.1, OXTR ag 29.4
COc1ccc(S(=O)(=O)N2CCC(C)CC2)cc1OC	none (no result: TRPN1 ag, TRPML3 ag)
C#CCOCCOCCOCCNc1nc(N2CCN(C(=O)CCCCCCCCCCNC(=O)[C@H](CCCCN)n3cc(C)nn3)CC2)nc(N2CCN(C(=O)CCCCCCCCCCNC(=O)[C@@H]([C@H](C)CC)n3cc(CCCCCN)nn3)CC2)n1	V1R ag counter 38.2 (no result: TRPN1 ag, TRPML3 ag)
COc1cc(-c2nnc(SCC(=O)NC3CCS(=O)(=O)C3)o2)cc(OC)c1OC (stereo not given)	none
O=C(COc1ccc(/C=N/NC(=O)c2ccccc2)cc1)Nc1ccc([N+](=O)[O-])cc1	none
CN(CCOc1ccccc1)CC(=O)Nc1ccc(S(=O)(=O)N2CCCC2)cc1	none
O=C(Nc1ccccn1)c1ccc2c(c1)S(=O)(=O)c1ccccc1C2=O	none
Cc1ccc(Cl)cc1N1CCN(S(C)(=O)=O)CC1	none
O=C1c2ccccc2S(=O)(=O)c2cc(C(=O)N(c3ccccn3)c3ccccn3)ccc21	TRPN1 ag 35.1, TRPML3 ag 75.5, V1R ag counter 89.3, OXTR ag 87.7
N#CC1(C#N)CC(C=O)=C(N)C1(C#N)CC(=O)C12CC3CC(CC(C3)C1)C2 (stereo not given)	none
COc1c(S(=O)(=O)N2CCCC2)ccc(Cl)c1Cl	TRPML3 ag 11.5 | TRPN1 ag 2 inactive | TRPML3 confirm inactive
COc1ccc(S(=O)(=O)Nc2ccc(C)cc2)cc1N(C)S(=O)(=O)c1ccc(Cl)cc1	TRPML3 ag 61 | TRPN1 ag 2 inactive | TRPML3 confirm 32
CCOc1ccccc1N1CCN(S(=O)(=O)c2ccc(Cl)s2)CC1	TRPML3 ag 38 | TRPN1 ag 2 inactive | TRPML3 confirm 27
CCCOc1cc(C)c(Cl)cc1S(=O)(=O)N(CC)CC	TRPML3 ag 25.9 | TRPN1 ag 2 inactive | TRPML3 confirm 97.0
CCNC(=O)N(C)C[C@H]1N[C@@](CC)(C(=O)OC)[C@H]2C(=O)N(C)C(=O)[C@@H]12	none (no result: TRPN1 ag, TRPML3 ag)
CCOc1nc(C)cc(C)c1S(=O)(=O)c1cccc(C)c1	none
CCN(C(=O)c1cnc(OC)cc1C(F)(F)F)c1ccc(Cl)cc1Cl	TRPML3 ag 39 | TRPN1 ag 2 inactive | TRPML3 confirm 47
Cc1ccc(NC(=O)c2ccc(Cl)c(S(=O)(=O)N3CCCCC3)c2)nc1	none (no result: TRPN1 ag, TRPML3 ag)
CC(=O)Nc1ccc(S(=O)(=O)N2CCN(CC(=O)N3CCOCC3)CC2)cc1	none
COc1ccc(Cl)cc1N(CC(=O)N1CCCC1)S(=O)(=O)c1ccc(C)cc1	none (no result: TRPN1 ag, TRPML3 ag)
O=C(NC(=S)NNC(=O)c1cccs1)c1ccc(Br)o1	TRPML3 ag 12 | TRPN1 ag 2 inactive | TRPML3 confirm 22
COc1ccc(/C=C/CN2CCCC(CO)(Cc3cccc(Cl)c3)C2)cc1 (stereo not given)	none
COc1ccc(S(=O)(=O)N2CCC(C)CC2)cc1Br	TRPML3 ag 66 | TRPN1 ag 2 inactive | TRPML3 confirm 106
CN1CCC(N(C)S(=O)(=O)c2ccc(NC(=O)COc3ccc(F)cc3)cc2)CC1	none (no result: TRPN1 ag, TRPML3 ag)
CCc1ccc(Nc2n[n+](-c3ccccc3)c(-c3ccc(OCc4ccccc4)cc3)s2)cc1	none (no result: TRPN1 ag, TRPML3 ag)
Cc1ccc(NC(=O)CSCC(=O)Nc2nnc(C)s2)cc1	none (no result: TRPN1 ag, TRPML3 ag)
CCOC(=O)N1CCN(S(=O)(=O)c2ccc(OC)c(Cl)c2Cl)CC1	none
COc1ccc(N2CC(C(=O)N[C@@H](CC(C)C)C(=O)NC3CCCC3)CC2=O)cc1 (stereo not given in full)	none (no result: TRPN1 ag, TRPML3 ag)
CSc1nc2ccccc2nc1N(C)S(=O)(=O)c1ccc(C)cc1	TRPML3 ag 21 | TRPN1 ag 2 inactive | TRPML3 confirm 26
C#CCOc1nc(C)cc(C)c1S(=O)(=O)c1ccccc1C	TRPML3 ag 40.6 | TRPN1 ag 2 inactive | TRPML3 confirm 61.3
N#CC(C#N)=C1C=C2C=C(N3CCOCC3)CCC2CC1 (stereo not given)	TRPN1 ag 169.4, TRPML3 ag 73.9 (no result: V1R ag counter, OXTR ag, OXTR potentiator)
COc1ccc(S(=O)(=O)N2CCCC2)c(Cl)c1Cl	TRPML3 ag 11.5 | TRPN1 ag 2 inactive | TRPML3 confirm inactive
C=CCn1c(SCCC)nc(O)cc1=O	TRPML3 ag 28, V1R ag counter 70, OXTR ag 48 | TRPN1 ag 2 inactive | TRPML3 confirm inactive
COCCCn1c(=NC(=O)c2ccccc2)c(C#N)cc2c(=O)n3cccc(C)c3nc21	TRPN1 ag 37.4, TRPML3 ag 24.6
Cc1ccc(S(=O)(=O)N(C)c2ccccc2)cc1	TRPML3 ag 17 | TRPN1 ag 2 inactive | TRPML3 confirm inactive
COC(=O)c1ccc(CN(c2ccccc2Cl)S(C)(=O)=O)cc1	none
